Source: PubChem BioAssay (The Scripps Research Institute Molecular Screening Center)
MBD2 inh = inhibitors of human MBD2 binding to methylated oligonucleotide | AID 686964 | TR-FRET | actives 0.31% (n = 370,000) | inhibition, % at 4.4 µM | Q9UBB5; in the data active = inhibition above about 13%
Target sequence (Q9UBB5 whole entry, looked up): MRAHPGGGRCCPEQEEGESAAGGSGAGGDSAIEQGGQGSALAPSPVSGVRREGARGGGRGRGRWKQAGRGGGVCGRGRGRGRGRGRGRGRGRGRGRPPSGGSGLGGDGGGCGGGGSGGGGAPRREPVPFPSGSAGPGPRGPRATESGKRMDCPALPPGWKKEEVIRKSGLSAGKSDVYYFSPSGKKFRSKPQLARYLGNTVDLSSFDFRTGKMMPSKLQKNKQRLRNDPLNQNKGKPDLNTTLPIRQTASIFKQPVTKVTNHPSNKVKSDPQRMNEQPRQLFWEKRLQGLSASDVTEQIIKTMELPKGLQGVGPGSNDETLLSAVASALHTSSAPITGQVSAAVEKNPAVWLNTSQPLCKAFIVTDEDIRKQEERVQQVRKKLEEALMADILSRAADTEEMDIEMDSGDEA
UHRF1 MBD2 ctr = human UHRF1 methylated DNA binding inhibitors; UHRF1 binding to methylated oligo, TR-FRET; actives 0.75% (n = 370,000); AID 687016; inhibition, % at 4.4 µM; Q96T88; in the data active = inhibition above about 21%;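 note: UHRF1 SRA domain binding a hemimethylated CpG hairpin DNA probe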
PRMT1 FP inh = blocks human protein arginine methyltransferase 1. Q99873. recombinant PRMT1, activity-based probe fluorescence polarization. inhibition, % at 2.79 µM. actives 1.3% (n = 370,000). AID 652257;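 active = inhibition above about 21% made by adding two undisclosed values, limit read from the data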
LEDGF integ inh = blocks HIV-1 LEDGF/p75-dependent DNA integration; TR-FRET IN-LEDGF/p75 DNA integration, Eu/Cy5; inhibition, % at 3.7 µM; actives 0.64% (n = 370,000);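 active = inhibition above the screen-wide mean plus 3 SD, cut at about 13% in these data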;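 note: signal is the Cy5 over europium emission ratio at 671 and 618 nm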
ABHD5 PLIN5 PPI = ABHD5-PLIN5 protein interaction inhibition | Split G. princeps luciferase complementation, luminescence, 4 h | inhibition, % at 4 µM | actives 0.78% (n = 360,000) | AID 602281;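 active = inhibition above the mean inhibition across every tested compound plus 3 SD, cut at about 22% in these data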
RBBP9 inhibitor = human RBBP9 hydrolase inhibition | recombinant RBBP9, FP-Rh probe fluorescence polarization | actives 0.2% (n = 220,000) | inhibition, % at 7.94 µM;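 active = inhibition above the campaign mean of all tested compounds plus 3 SD, cut at about 14% in these data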
Target sequence (O75884 whole entry, looked up): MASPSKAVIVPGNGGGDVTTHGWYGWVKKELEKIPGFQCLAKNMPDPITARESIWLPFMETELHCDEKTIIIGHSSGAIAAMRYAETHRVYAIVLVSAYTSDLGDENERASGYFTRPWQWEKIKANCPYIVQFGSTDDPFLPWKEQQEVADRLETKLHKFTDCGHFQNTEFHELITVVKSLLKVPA
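System: RBBP9 protein / Buffer or medium: Tris/NaCl buffer pH 8.0 with 0.1% Pluronic / Probe or stimulus: Serine-hydrolase probe FP-Rh, 375 nM pre-mixing / Dosing: 7.94 µM single dose, 0.794% DMSO / Times: enzyme-compound preincubation 30 min, then probe labeling 45 min, 25 °C / Technique: fluorescence polarization (mP), excitation 525 nm, emission 598 nm / Replication: singlicate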
PRMT1 inh conf = confirmation of human PRMT1 inhibitors. shares compounds with PRMT1 FP inh. inhibition, % at 2.79 µM. recombinant His-PRMT1, activity-based probe fluorescence polarization. actives 42% (n = 3,300);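 active = mean inhibition across replicates above the hit cutoff derived for the earlier primary screen, cut at about 22% in these data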
Numbers stand for hits; n = inactive; x = not tested or not shown. Compounds with a hit are over-represented: about 3.1% of the library has one in this group of screens.

SMILES	MBD2 inh	UHRF1 MBD2 ctr	PRMT1 FP inh	LEDGF integ inh	ABHD5 PLIN5 PPI	RBBP9 inhibitor	PRMT1 inh conf
CCOC(=O)c1ccc(NC(=S)N2CCSC2c2ccc(OC)cc2)cc1 (stereo not drawn)	n	n	88.0	n	n	n	n
Cc1nc(SCC#N)c2c3c(sc2n1)CCC3	n	n	n	n	n	n	x
Cc1ccc(/C=C/C(=O)N2CCCN(C(=O)/C=C/c3ccc(C)cc3)CC2)cc1	n	n	n	n	n	n	x
CN1OC[C@@H]2CN3C(=Nc4cc(C(F)(F)F)cc(C(F)(F)F)c4)Sc4ccccc4[C@@H]3C[C@@H]21	n	n	n	n	x	x	x
CCCCC(=O)NNC(=O)CC(=O)Nc1ccccc1C(=O)O	n	n	n	n	n	n	x
Cc1nc2ccccn2c1-c1ccnc(=S)[nH]1	n	n	79	n	n	n	38
COc1ccc(S(=O)(=O)N2CCOCC2)cc1NC(=O)CSc1nnnn1C1CC1	n	n	n	n	n	x	x
O=C(O)c1ccccc1NS(=O)(=O)c1ccc(N/N=C/c2cccc(O)c2O)c([N+](=O)[O-])c1	n	n	34.6	n	n	x	29.3
CCC(C)NCCOCCOc1ccc(Cl)c(C)c1C (stereo not drawn)	n	n	n	n	n	n	x
C[C@H]1[C@@H](NC(=O)C(c2ccccc2)c2ccccc2)CC[C@@]23CCCN2C(=O)CCC[C@@H]13	n	n	n	n	x	x	x
NC(=S)NN=C1c2cc(S(=O)(=O)N3CCOCC3)ccc2-c2ccc(S(=O)(=O)N3CCOCC3)cc21	n	n	29.9	n	n	n	n
COc1ccc(-c2cccc3[nH]c4c(c23)CCN2C(=O)[C@H]3[C@H](C)ON(C)[C@H]3C[C@@H]42)cc1	n	n	n	n	x	x	x
COc1ccc2c(c1)CSC(c1ccccc1)C2=O (stereo not drawn)	n	n	53	n	n	x	30
Cc1ccc(NC(=O)C2CCN(c3nnc(-n4cccc4)s3)CC2)c(C)c1	n	n	n	n	x	x	x
Nc1c(C(=O)c2ccccc2)sc2nsc(SCCN3CCCC3)c12	n	n	27	n	n	n	n
Cc1ccc(C(=O)NC2CCCCN(Cc3ccc(Cl)cc3)C2=O)c(C)c1 (stereo not drawn)	n	n	n	n	x	x	x
CCN1/C(=C/C(=O)c2ccco2)Sc2ccccc21	n	n	44.7	n	n	n	n
Cc1csc(NC(=O)c2ccc(COc3ccccc3F)o2)n1	n	n	n	n	x	x	x
Cc1ccc(CN(Cc2ccccc2)C(=S)NCC(=O)NCc2cccnc2)o1	n	n	32.6	n	n	n	n
Cc1cccc(N2C(=O)C(Cl)=C(N3CCOCC3)C2=O)c1	n	n	28	n	n	n	n
Cc1cc(C)nc(OC(C(=O)O)C(OCC(C)C)(c2ccccc2)c2ccccc2)n1 (stereo not drawn)	n	n	n	n	n	x	x
COc1ccc(N2C(=O)CC(N(CCc3ccc(OC)c(OC)c3)C(=S)Nc3ccccc3)C2=O)cc1 (stereo not drawn)	n	n	n	n	n	n	x
Cc1cc(C(=O)Nn2cnnc2)ccc1[N+](=O)[O-]	n	n	n	n	n	x	x
c1ccc2c(c1)[nH]c1nc(SCCN3CCOCC3)nnc12	n	n	29.9	n	n	n	n
Nc1[nH]c(C(=O)c2ccccc2)c(-c2ccc(F)cc2)c1C(=O)c1c[nH]c2ccccc12	n	n	n	n	x	x	x
SMILES	MBD2 inh	UHRF1 MBD2 ctr	PRMT1 FP inh	LEDGF integ inh	ABHD5 PLIN5 PPI	RBBP9 inhibitor	PRMT1 inh conf
O=S1(=O)c2ccc(Br)cc2OC[C@@H](Cc2ccccc2)N1Cc1cn(CCC2OCCCO2)nn1	n	n	n	n	x	x	x
CCOc1ccc(N2C(=O)CC(Sc3n[nH]c(-c4ccccc4)n3)C2=O)cc1 (stereo not drawn)	n	n	32	n	n	n	52
C[C@H]1CN(C(=O)OC(C)(C)C)CCN1c1ccc(Br)c(C#N)c1	n	n	n	n	x	x	x
O=C(NC1CCCCN(Cc2cccc(Cl)c2)C1=O)c1ccc(-c2ccccc2)cc1 (stereo not drawn)	n	n	n	n	x	x	x
O=C(O)c1ccc2c(c1)C1C=CCC1C(c1cc3c(cc1Br)OCO3)N2 (stereo not drawn)	n	n	n	n	n	n	x
CCOC(=O)CC(=O)CSCC(=O)Nc1ccc(C)cc1	n	n	40	n	n	n	32
Cc1ccc(/C=N/N2CCN(Cc3ccc(Cl)cc3)CC2)o1	n	n	42	n	n	n	n
N#CC1=C(N)SC(N)=C(C#N)C1C1C=CCCC1 (stereo not drawn)	n	n	35.5	n	n	n	n
O=C(NN=Cc1cccc(OCc2ccccc2)c1)c1cc(-c2ccc(Cl)cc2)n[nH]1	n	n	n	n	x	x	x
Cc1ccc(-c2csc(N)n2)s1	n	n	76	n	n	n	28
COC(=O)[C@H](CC(C)C)N1Cc2nnn(Cc3ccccc3)c2-c2ccccc2S1(=O)=O	n	n	n	n	x	x	x
C=CCN1[C@H](CC(C)C)COc2cccc(N3CCSCC3)c2S1(=O)=O	n	n	n	n	x	x	x
CCCCC(=O)Nc1cccc(NC(=O)c2cccc(Br)c2)c1	n	n	n	n	n	n	x
COCCNC(=O)C1CCCN(C(=O)c2oc3ccccc3c2C)CC1 (stereo not drawn)	n	n	46	n	n	x	n
CCN(CCNC(=O)c1ccc(C#N)cc1)c1cccc(C)c1	x	x	x	x	n	x	x
CCCc1nc2c(sc3nc4c(cc32)COC(C)(C)C4)c(=O)n1Cc1ccco1	n	n	30.5	n	n	n	n
COC(=O)C1=C(C)N(C)C(=NCc2ccccc2C(F)(F)F)NC1c1ccc(F)cc1 (stereo not drawn)	n	n	n	n	x	x	x
COc1ccc(C2c3cc(OC)c(OC)cc3CCN2C2CC(=O)N(c3ccccc3)C2=O)cc1OC (stereo not drawn)	n	n	41.5	n	n	n	n
COC(=O)c1ccc2nc(-c3ccco3)c(Cc3ccsc3)n2c1	n	n	33	n	x	x	37
Cc1ccc(S(=O)(=O)c2ccc(C)cc2)cc1	n	n	n	n	n	n	x
COc1ccc(CCNC(=O)C(=O)NCC2OCCN2S(=O)(=O)c2ccc(OC)cc2)cc1 (stereo not drawn)	n	n	30	n	n	x	n
Cc1ccc(OCc2nnc(SCC(=O)Nc3ncc(C)s3)o2)cc1	n	n	30	n	n	n	n
CC[C@@]1(O)C(=O)OCc2c1cc1n(c2=O)Cc2cc3c(CN(C)C)c(O)ccc3nc2-1	n	n	106.8	n	n	x	108.8
Cc1ccc(/C=C2\CCCC3=C2NC(=S)NC3c2ccc(C)cc2)cc1 (stereo not drawn)	n	n	45.2	n	n	n	35.3
CC1(C)Cc2c(c(N3CCOCC3)nc3sc(C(=O)Nc4ccccc4)c(N)c23)CO1	n	n	27.2	n	n	x	23.5
